# High-throughput results as filed in PubChem BioAssay.
# Diaphorase inh = diaphorase inhibition or chemical oxidation counter-screen; diaphorase resazurin-to-resorufin fluorescence, NADH, 16 min; bacterial (C. kluyveri) enzyme, not human; inhibition, % at 20 µM; 190,000 compounds, 0.69% hits; AID 1217;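 active = primary screen inhibition at 20 µM above a set limit, cut at about 50% in these data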;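 note: plate controls were DMSO with full reaction for no effect and wells lacking NADH for full effect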
#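 material = Clostridium kluyveri diaphorase enzyme | amount = 0.14 U/mL diaphorase, enzyme working solution | schedule = incubation 16 min, room temperature | detection = fluorescence of resorufin formed from resazurin, Ex 544/Em 590 nm | benchmarks = positive control minus NADH, DMSO neutral control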
# G6PDH CS = L. mesenteroides G6PDH inhibition counter-screen; Purified L. mesenteroides G6PDH, diaphorase/resazurin coupled fluorescence, 45 min; inhibition, % at 5 µM; 200,000 compounds, 0.12% hits; in the data active = inhibition above about 50%
# HKDC1 inh = blocks human hexokinase HKDC1 activity; Q2TB90; 340,000 compounds, 0.16% hits; inhibition, % at 20 µM; recombinant HKDC1, G6PDH/diaphorase resazurin coupled fluorescence;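 active = inhibition above about 35% when tested at 20 µM, limit read from the data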;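 note: plate controls were DMSO wells with enzyme for no effect and DMSO wells lacking enzyme for full effect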
# Target sequence (Q2TB90 whole entry, looked up): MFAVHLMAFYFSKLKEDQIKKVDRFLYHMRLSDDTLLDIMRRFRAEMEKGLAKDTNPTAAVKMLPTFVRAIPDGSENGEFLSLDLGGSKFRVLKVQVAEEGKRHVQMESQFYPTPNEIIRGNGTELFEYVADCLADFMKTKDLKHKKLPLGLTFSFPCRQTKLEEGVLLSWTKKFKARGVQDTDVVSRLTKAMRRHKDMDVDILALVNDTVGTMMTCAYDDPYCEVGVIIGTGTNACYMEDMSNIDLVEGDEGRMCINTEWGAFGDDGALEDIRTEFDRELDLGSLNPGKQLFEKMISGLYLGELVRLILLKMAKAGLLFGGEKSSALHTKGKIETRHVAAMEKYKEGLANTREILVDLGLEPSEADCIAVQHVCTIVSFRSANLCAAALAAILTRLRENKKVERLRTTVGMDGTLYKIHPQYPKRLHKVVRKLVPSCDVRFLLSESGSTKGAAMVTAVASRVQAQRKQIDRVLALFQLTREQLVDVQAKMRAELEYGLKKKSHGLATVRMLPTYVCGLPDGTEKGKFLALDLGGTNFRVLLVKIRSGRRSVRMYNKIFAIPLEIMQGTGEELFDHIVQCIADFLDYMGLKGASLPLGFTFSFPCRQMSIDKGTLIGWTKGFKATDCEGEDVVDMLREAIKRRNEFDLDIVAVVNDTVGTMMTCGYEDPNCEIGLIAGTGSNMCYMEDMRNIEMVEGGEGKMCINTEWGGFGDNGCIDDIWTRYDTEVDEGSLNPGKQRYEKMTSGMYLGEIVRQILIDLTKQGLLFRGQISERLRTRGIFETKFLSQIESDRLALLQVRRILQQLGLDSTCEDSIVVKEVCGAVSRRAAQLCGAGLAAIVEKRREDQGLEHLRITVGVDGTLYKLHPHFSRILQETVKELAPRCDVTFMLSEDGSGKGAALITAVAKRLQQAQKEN
#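 Assay system: recombinant HKDC1 hexokinase; detection: coupled resazurin fluorescence, excitation 525 nm, emission 613 nm; benchmarks: DMSO-plus-enzyme-mix negative control, buffer-substituted positive control; compound dosing: single 20 µM dose; schedule: 90 min at room temperature in dark; also added: glucose plus 1 mM ATP as hexokinase substrates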
# PfG6PD inh = PfG6PD (Plasmodium falciparum) enzyme inhibition; PfGluPho enzyme, NADPH resazurin-diaphorase fluorescence; inhibition, % at 20 µM; 350,000 compounds, 0.78% hits; AID 504690;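 active = inhibition reaching at least a set limit at 20 µM in the primary screen, cut at about 59% in these data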;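 note: 0% = DMSO wells with substrate and 100% = DMSO wells lacking glucose-6-phosphate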
# HKDC1 act conf2 = HKDC1 (human) activation, single-dose confirmed; shares compounds with HKDC1 inh; recombinant HKDC1, G6PDH/diaphorase resazurin fluorescence; hits give low values; inhibition, % at 20 µM; 740 compounds, 14% hits; AID 504708;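 active = inhibition at or below a set negative limit, negative inhibition meaning the enzyme was activated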
# PfG6PD confirm = PfG6PD inhibition, single-dose confirmed; AID 504753; shares compounds with PfG6PD inh; 2,400 compounds, 34% hits; recombinant PfGluPho, NADPH-diaphorase-resazurin fluorescence; inhibition, % at 20 µM;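 active = inhibition of at least 50% at 20 µM in any single replicate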;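 note: 0% = DMSO with substrate and 100% = DMSO lacking glucose-6-phosphate substrate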
# Diaphorase 10uM = inhibits diaphorase or oxidizes, flagging false PfG6PD hits; 820 compounds, 39% hits; shares compounds with PfG6PD inh; AID 504862; diaphorase-coupled resazurin reduction, fluorescence, NADPH 10 uM; inhibition, % at 20 µM;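 active = average inhibition reaching 50% or more with the compound at 20 µM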;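 note: resorufin red fluorescence formed as diaphorase reduces resazurin using NADPH; 0% = DMSO with enzyme and 100% = DMSO without enzyme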
# Diaphorase 30uM = diaphorase inhibition or oxidation at 30 uM NADPH. 820 compounds, 29% hits. Diaphorase/resazurin coupled assay, resorufin fluorescence. shares compounds with PfG6PD inh. inhibition, % at 20 µM. AID 504863;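 active = inhibition averaging 50% or more, tested at 20 µM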;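 note: 0% = DMSO with enzyme and 100% = DMSO wells lacking diaphorase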
# * hit, by the source's call; . = not tested or not shown; ! = a repeat was not active. This is a sample that favours compounds with a hit; in the whole collection about 1.3% have one here.
SMILES,Diaphorase inh,G6PDH CS,HKDC1 inh,PfG6PD inh,HKDC1 act conf2,PfG6PD confirm,Diaphorase 10uM,Diaphorase 30uM
Cc1nc(COC(=O)c2ccc(CO)cc2)cs1,13.1,8.0,-2.4,-6.2,.,.,.,.
Cn1c(N)c(C(=O)COC(=O)c2ccccc2C(=O)c2ccc(Cl)c([N+](=O)[O-])c2)c(=O)n(C)c1=O,.,.,8.3,2.3,.,.,.,.
Cc1c(Cl)cccc1NC(=O)NN1CCN(C)CC1,.,.,-2.0,4.7,.,.,.,.
O=C1C=C(NCc2ccccc2)c2ccccc2C1=O,-14.9,53.2*,79.8*,117.6*,56.0,29.1,.,.
CCOC(=O)c1sc(NC(=O)CSc2nnc(Cc3ccccc3)o2)c(C#N)c1C,9.3,-25.3,-40.4,88.1*,-29.9,59.6*,-24.1,-17.6
CCCCCC(=O)NNC(=O)c1c(O)c2ccccc2n(CC)c1=O,-4.8,6.9,-6.2,-16.3,.,.,.,.
Cc1cc(C)c2cc(C)c3nnc(SCC(=O)NCc4ccc5c(c4)OCO5)n3c2c1,42.9,15.0,32.0,-5.5,31.4,.,.,.
COc1ccc(NC2CCCN(C(=O)CCCn3cncn3)C2)cc1OC (configuration not stated),.,.,23.2,28.8,.,.,.,.
COc1ccc(S(=O)(=O)/N=C2\C=C(Nc3ccc(O)cc3)C(=O)c3ccccc32)cc1,.,.,41.5*,108.6*,26.9,52.3*,40.1,48.1
Cc1cc(O)c2c(c1)C(=O)c1cccc(O)c1C2=O,30.2,23.7,.,.,.,.,.,.
Cc1ccc(/C=N/Nc2nncc(-c3ccccc3)n2)o1,8.8,-3.1,2.6,-0.8,.,.,.,.
O=C1C=CC(=O)c2c(O)c(N3CCN(CCOCCO)CC3)c(Br)c(O)c21,.,.,46.4*,115.2*,11.1,87.1*,61.0*,53.2*
COc1ccc(S(=O)(=O)N2CCN(C(=O)Nc3ccccc3OC)CC2)cc1,.,.,-3.0,-3.2,.,.,.,.
CCNc1ccc(S(=O)(=O)C(F)(F)F)cc1NC(=O)C12CCC(CC1)C2,16.0,-6.7,-9.1,-4.1,.,.,.,.
O=C1C(O)=CC(=C(c2ccccc2)c2ccccc2)c2ccccc21,.,.,78.4*,116.9*,17.5,-25.1,.,.
COc1cc(/C=N/NC(=O)C(N)=O)cc(OC)c1O,-1.1,-2.0,-2.0,2.9,.,.,.,.
O=C(Nc1ccc2nc(-c3ccco3)c(-c3ccco3)nc2c1)N1CCN(c2ccccn2)CC1,70.0*,24.0,56.9*,81.0*,-13.4,20.4,.,.
CC(=O)Nc1ccc(NC2=C/C(=N/S(=O)(=O)c3cccs3)c3ccccc3C2=O)cc1,7.6,43.6,44.2*,87.5*,51.9,73.2*,72.5*,75.6*
CC(C)c1nc2oc3c(NCC4CCCO4)ncnc3c2c2c1COC(C)(C)C2 (configuration not stated),90.3*,1.0,40.0*,65.6*,62.8,37.4,.,.
Cc1nc(COC(=O)c2cc(O)c3ccccc3c2O)cs1,34.1,38.0,60.5*,91.8*,39.5,54.9*,-11.1,-2.6
Cn1c2ccccc2c2ccc3c(c21)C(=O)C=CC3=O,.,.,37.5*,80.8*,0.3,53.3*,-39.8,-6.8
C[n+]1c2cc(N)ccc2cc2ccc(N)cc21,.,.,43.6*!,77.7*,-19.7,18.6,.,.
O=C(CN(C(=O)CCC(=O)Nc1ccccn1)c1ccc2c(c1)OCO2)NCc1ccc(F)cc1,.,.,-45.5,20.5,31.3,.,.,.
CC1(OC(=O)C2CCCC2)C(=O)C=C2C=C(c3ccsc3)N(CCc3c[nH]c4ccccc34)C=C2C1=O (configuration not stated),.,.,35.5*,78.4*,6.3,65.7*,4.7,7.5
CN(C)c1ccc(C=c2c3cc(O)ccc3n3c2cc(-c2ccccc2)[n+]3C)cc1,.,.,55.5*,82.5*,30.3,88.7*,35.0,31.5
SMILES,Diaphorase inh,G6PDH CS,HKDC1 inh,PfG6PD inh,HKDC1 act conf2,PfG6PD confirm,Diaphorase 10uM,Diaphorase 30uM
O=C1OC(c2ccc3ccccc3c2O)(c2ccc3ccccc3c2O)c2ccccc21,.,.,36.0*,74.7*,14.7,57.3*,14.8,10.6
COCC(=O)OC1CCn2c1nc1c2C(=O)C(C)=C(NC(C)=O)C1=O (configuration not stated),.,.,68.5*,123.4*,79.4,104.0*,99.0*,89.5*
COc1cc([N+](=O)[O-])ccc1-c1ccc(/C=C2\C(=O)ON=C2c2ccccc2)o1,.,.,43.8*,73.5*,25.4,-9.5,.,.
CC1=NOC(=O)/C1=C\c1ccc(-c2cccc(Cl)c2)o1,-6.0,3.4,37.8*,71.8*,3.2,11.1,.,.
CCOc1ccc(-n2c(N)c(C(=O)N3CCN(C)CC3)sc2=S)cc1,12.8,-2.1,-4.0,1.2,.,.,.,.
NS(=O)(=O)c1ccc(CNC(=O)Cc2ccsc2)cc1,.,.,-5.3,10.6,.,.,.,.
Cc1ccccc1NC1=C/C(=N\S(=O)(=O)c2ccc(C(=O)O)cc2)c2ccccc2C1=O,.,.,70.2*,78.5*,71.3,61.4*,59.4*,51.5*
CCn1c2ccccc2c2nc3cc(S(=O)(=O)N4CCOCC4)ccc3nc21,18.7,0.0,-60.6,100.3*,-47.4*,60.9*,-9.4,2.9
CC(=O)N/C(=N\c1nc(C)cc(C)n1)Nc1ccc2ccccc2c1,.,.,8.1,-2.7,.,.,.,.
CCOc1ccc(N)c(SSc2cc(OCC)ccc2N)c1,.,.,-41.9,68.0*,-26.5,45.0,.,.
Cc1ccc(SC2=C(Sc3ccc(C)cc3)C(=O)c3ccccc3C2=O)cc1,.,.,66.0*,90.1*,69.0,62.2*,20.3,-1.2
N#Cc1c([N+](=O)[O-])cc([N+](=O)[O-])cc1S(=O)(=O)Cc1ccccc1,.,.,34.0,109.4*,19.9,100.5*,90.5*,92.3*
O=C(/C=C/c1ccc(F)cc1)NC(=S)NNC(=O)c1cnccn1,.,.,-30.7,-10.9,.,.,.,.
O=S(=O)(Nc1cc(Sc2ncn[nH]2)c(O)c2ccccc12)c1ccccc1,17.5,54.5*,54.6*,101.6*,48.4,98.4*,52.6*,46.0
O=C1C(F)=CC(COC(c2ccccc2)(c2ccccc2)c2ccccc2)OC1n1cc(F)c(=O)[nH]c1=O (configuration not stated),.,.,39.9*,59.0*,13.7,-2.9,.,.
Cn1c(-c2ccc(Cl)nc2)nc2cc(Cl)ccc21,.,.,5.3,48.5,.,22.4,.,.
O=C1C(Cl)=C(NCCc2ccccc2)C(=O)c2ccccc21,.,.,53.0*,97.0*,59.5,79.6*,1.8,-1.9
Cc1cc(=O)[nH]c(SCC(=O)NC2CCCc3ccccc32)n1 (configuration not stated),.,.,9.1,-24.2,.,.,.,.
